Results from ChEMBL document CHEMBL1275462 (Antimicrob Agents Chemother, 2008).
≈ marks a conversion by molar mass, not a printed value. Calls of active or inactive are those of the source. No cut-off for these calls is given here.

Tests used:
Staphylococcus aureus [1] = experiment: Antimicrobial activity against methicillin-resistant Staphylococcus aureus BK2464 assessed as concentration required for minimum inhibition of BRP-resistant subpopulation growth by Etest; type: functional
Method in brief: (§1)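 Etest (manufacturer's method) and population analysis: overnight cultures serially diluted and plated on TSA with increasing oxacillin or BPR, CFU counted after 48 h at 37°C. Colonies from subpopulations growing at high oxacillin or BPR were picked, restreaked on antibiotic-free TSA for three passages, then retested by population analysis.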

Staphylococcus aureus [2] = experiment: Displacement of benzyl-[14C]penicillin from Staphylococcus aureus PBP2 RU130 mutant by in vitro competitive assay; settings: COL
Method in brief: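 Membranes from PBP 2 insertional mutant RU130 (Tn551 in transpeptidase domain), late exponential phase, 150 µg protein, preincubated with increasing oxacillin or BPR 10 min at 30°C. Then labelled with 20 µg/ml benzyl[14C]penicillin 10 min at 37°C and stopped with excess unlabelled penicillin in SDS. SDS-PAGE with phosphor screen exposure for 2 weeks.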

Staphylococcus aureus [3] = experiment: Antimicrobial activity against methicillin-resistant Staphylococcus aureus BK2529 assessed as concentration required for bacterial subpopulation growth; type: functional; method in brief: as §1
Staphylococcus aureus [4] = experiment: Antimicrobial activity against methicillin-resistant Staphylococcus aureus HPV107 assessed as concentration required for minimum inhibition of BRP-resistant subpopulation growth by Etest; type: functional; method in brief: as §1
Staphylococcus aureus [5] = experiment: Antimicrobial activity against methicillin-resistant Staphylococcus aureus E2125 assessed as concentration required for bacterial subpopulation growth; type: functional; method in brief: as §1
Staphylococcus aureus [6] = experiment: Antimicrobial activity against methicillin-resistant Staphylococcus aureus HAR24 assessed as concentration required for minimum inhibition of BRP-resistant subpopulation growth; type: functional; method in brief: as §1
MecA = target: T1, MecA (Staphylococcus aureus, UniProt Q7DHH4); experiment: Inhibition of methicillin-resistant Staphylococcus aureus COL PBP2a by competitive assay; set-up: species or system Staphylococcus aureus subsp. aureus COL
T1 sequence (Q7DHH4 whole entry): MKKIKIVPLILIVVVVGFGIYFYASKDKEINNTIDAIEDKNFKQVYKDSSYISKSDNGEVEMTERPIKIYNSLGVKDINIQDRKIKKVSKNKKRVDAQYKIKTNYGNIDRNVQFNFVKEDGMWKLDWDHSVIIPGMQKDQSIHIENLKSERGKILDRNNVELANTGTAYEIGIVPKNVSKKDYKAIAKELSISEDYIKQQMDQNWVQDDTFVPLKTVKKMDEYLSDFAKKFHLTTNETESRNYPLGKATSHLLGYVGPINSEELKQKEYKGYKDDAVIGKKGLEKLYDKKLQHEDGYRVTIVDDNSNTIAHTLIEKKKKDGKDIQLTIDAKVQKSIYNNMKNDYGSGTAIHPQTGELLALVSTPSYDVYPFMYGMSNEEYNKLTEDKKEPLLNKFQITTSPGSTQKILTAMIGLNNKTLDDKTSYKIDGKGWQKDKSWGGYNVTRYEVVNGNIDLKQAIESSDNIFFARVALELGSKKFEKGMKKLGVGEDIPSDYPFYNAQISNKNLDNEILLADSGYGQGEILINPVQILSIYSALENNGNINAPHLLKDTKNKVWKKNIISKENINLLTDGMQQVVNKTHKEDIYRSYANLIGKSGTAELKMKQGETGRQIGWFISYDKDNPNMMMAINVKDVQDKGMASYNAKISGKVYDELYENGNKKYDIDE
Method in brief: (§2)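 Purified soluble PBP 2A (mecA expressed in E. coli, 97% pure) at 0.8 µM, preincubated with drug 30 min at 30°C. Then 20 µM Bocillin FL added for 10 min at 37°C, quenched with SDS-PAGE buffer and boiled. Drug range 0.5–20 µM; for IC50, BPR 0.5–200 µM or oxacillin 5–6,000 µM. Curve fitting.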

Staphylococcus aureus [7] = experiment: Antimicrobial activity against methicillin-resistant Staphylococcus aureus BK2464 by Etest; type: functional; method in brief: as §1
Staphylococcus aureus [8] = experiment: Antimicrobial activity against methicillin-resistant Staphylococcus aureus COL assessed as concentration required for minimum inhibition of BRP-resistant subpopulation growth; type: functional; method in brief: as §1
Staphylococcus aureus [9] = experiment: Antimicrobial activity against methicillin-resistant Staphylococcus aureus USA300 assessed as concentration required for minimum inhibition of BRP-resistant subpopulation growth; type: functional; method in brief: as §1
[10] = target: T2, MecA (Staphylococcus aureus) (UniProt Q7DHH4); experiment: Inhibition of methicillin-resistant Staphylococcus aureus COL PBP2a at 10 uM by competitive assay; settings: Staphylococcus aureus subsp. aureus COL; method in brief: as §2
T2 sequence (whole entry): T1 sequence (Q7DHH4 whole entry)

Staphylococcus aureus [11] = experiment: Effect on cell wall composition of Staphylococcus aureus COL at 0.4 ug/ml by HPLC method; type: functional, organism-based
Method in brief: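 Strain COL was grown in 1-liter cultures at 37°C to OD620 0.4, with or without drug at 0.4 µg/ml in the medium. Peptidoglycan was then purified and analysed by HPLC elution profile.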

Staphylococcus aureus [12] = experiment: Antimicrobial activity against methicillin-resistant Staphylococcus aureus HAR22 assessed as concentration required for minimum inhibition of oxacillin-resistant subpopulation growth by Etest; type: functional; method in brief: as §1
Staphylococcus aureus [13] = experiment: Antimicrobial activity against methicillin-resistant Staphylococcus aureus HDE288 assessed as concentration required for minimum inhibition of BRP-resistant subpopulation growth by Etest; type: functional; method in brief: as §1
Staphylococcus aureus [14] = experiment: Antimicrobial activity against methicillin-resistant Staphylococcus aureus E2125 assessed as concentration required for minimum inhibition of BRP-resistant subpopulation growth by Etest; type: functional; method in brief: as §1
Staphylococcus aureus [15] = experiment: Antimicrobial activity against methicillin-resistant Staphylococcus aureus E2125 by Etest; type: functional; method in brief: as §1
Staphylococcus aureus [16] = experiment: Antimicrobial activity against methicillin-resistant Staphylococcus aureus BK2464 assessed as concentration required for bacterial subpopulation growth; type: functional; method in brief: as §1
Staphylococcus aureus [17] = experiment: Antimicrobial activity against methicillin-resistant Staphylococcus aureus HAR24 by Etest; type: functional; method in brief: as §1
Staphylococcus aureus [18] = experiment: Antimicrobial activity against methicillin-resistant Staphylococcus aureus HU25 assessed as concentration required for minimum inhibition of BRP-resistant subpopulation growth; type: functional; method in brief: as §1
Staphylococcus aureus [19] = experiment: Antimicrobial activity against methicillin-resistant Staphylococcus aureus HAR22 by Etest; type: functional; method in brief: as §1
Staphylococcus aureus [20] = experiment: Antimicrobial activity against methicillin-resistant Staphylococcus aureus HAR24 assessed as concentration required for minimum inhibition of oxacillin-resistant subpopulation growth by Etest; type: functional; method in brief: as §1
Staphylococcus aureus [21] = experiment: Antimicrobial activity against methicillin-resistant Staphylococcus aureus HAR24 assessed as concentration required for bacterial subpopulation growth; type: functional; method in brief: as §1
Staphylococcus aureus [22] = experiment: Antimicrobial activity against methicillin-resistant Staphylococcus aureus HDE288 assessed as concentration required for bacterial subpopulation growth; type: functional; method in brief: as §1
Staphylococcus aureus [23] = experiment: Antimicrobial activity against methicillin-resistant Staphylococcus aureus HPV107 assessed as concentration required for bacterial subpopulation growth; type: functional; method in brief: as §1
Staphylococcus aureus [24] = experiment: Antimicrobial activity against methicillin-resistant Staphylococcus aureus BK2529 by Etest; type: functional; method in brief: as §1
Staphylococcus aureus [25] = experiment: Antimicrobial activity against methicillin-resistant Staphylococcus aureus COL assessed as concentration required for bacterial subpopulation growth; type: functional; method in brief: as §1

In the case of `Nc1nc(/C(=N/O)C(=O)N[C@@H]2C(=O)N3C(C(=O)O)=C(/C=C4\CCN([C@@H]5CCNC5)C4=O)CS[C@H]23)ns1` [CEFTOBIPROLE], the Activity (Staphylococcus aureus [1]) is reported as 3 µg/mL, the Activity (Staphylococcus aureus [2]) is reported as “Active” and the Activity (Staphylococcus aureus [3]) is reported as 3 µg/mL. For the same compound, the Activity (Staphylococcus aureus [4]) was 0.8 µg/mL, the Activity (Staphylococcus aureus [5]) was 6 µg/mL and the Activity (Staphylococcus aureus [6]) was 3 µg/mL. It also gave an IC50 (MecA) of 3.2 µM, an MIC (Staphylococcus aureus [7]) of 1.5 µg/mL (≈ 2.81 µM) and an Activity (Staphylococcus aureus [8]) of 3 µg/mL. The Activity (Staphylococcus aureus [9]) was 0.8 µg/mL, the inhibition [10] was 66% and the Activity (Staphylococcus aureus [11]) was “Active”. The Activity (Staphylococcus aureus [12]) was 0.8 µg/mL, the Activity (Staphylococcus aureus [13]) was 1.5 µg/mL and the Activity (Staphylococcus aureus [14]) was 1.5 µg/mL. It also gave an MIC (Staphylococcus aureus [15]) of 0.8 µg/mL (≈ 1.5 µM), an Activity (Staphylococcus aureus [16]) of 1.5 µg/mL and an MIC (Staphylococcus aureus [17]) of 1.5 µg/mL (≈ 2.81 µM). It also gave an Activity (Staphylococcus aureus [18]) of 3 µg/mL, an MIC (Staphylococcus aureus [19]) of 0.8 µg/mL (≈ 1.5 µM) and an Activity (Staphylococcus aureus [20]) of 1.5 µg/mL. The Activity (Staphylococcus aureus [21]) was 3 µg/mL, the Activity (Staphylococcus aureus [22]) was 3 µg/mL and the Activity (Staphylococcus aureus [23]) was 3 µg/mL. For the same compound, the MIC (Staphylococcus aureus [24]) was 1.5 µg/mL (≈ 2.81 µM) and the Activity (Staphylococcus aureus [25]) was 3 µg/mL.
